A selection: hits, their analogues and other compounds. The true share with any hit is near 1.3%.
RTF Ca sens act – cardiac RTF calcium sensitivity activators, primary screen, biochemical, IANBD-TnC fluorescence, EC20 calcium; Troponin I, cardiac muscle (Homo sapiens) + Troponin T, cardiac muscle (Homo sapiens) + …; IANBD-labeled TnC RTF fluorescence at EC20 calcium; 0% EC20 calcium, 100% full calcium; activation, % at 7.2 µM; actives 0.24% (n = 340,000); AID 493008, 2010;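 active means activation above the mean over all tested compounds plus 3 SD, cut at about 30% in these data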;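 further: rise in fluorescence read as greater calcium sensitivity of cardiac thin filaments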
Keap1-Nrf2 PPI – Keap1-Nrf2 protein-protein interaction inhibitors, primary screen, biochemical, fluorescence polarization, single point; inhibition, % at 9.4 µM; Kelch-like ECH-associated protein 1 (Homo sapiens), Q14145; Keap1 Kelch-Nrf2 peptide fluorescence polarization, 1536-well; AID 504523, 2011; actives 0.15% (n = 340,000); in the data active means inhibition above about 12%;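 further: human Keap1 Kelch domain with fluorescein labeled Nrf2 9mer peptide probe; 0% = neutral control wells and 100% = peptide positive control; higher means more block of Keap1 binding to Nrf2 peptide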
Target sequence (Q14145 whole entry, looked up, the tested form may be a part): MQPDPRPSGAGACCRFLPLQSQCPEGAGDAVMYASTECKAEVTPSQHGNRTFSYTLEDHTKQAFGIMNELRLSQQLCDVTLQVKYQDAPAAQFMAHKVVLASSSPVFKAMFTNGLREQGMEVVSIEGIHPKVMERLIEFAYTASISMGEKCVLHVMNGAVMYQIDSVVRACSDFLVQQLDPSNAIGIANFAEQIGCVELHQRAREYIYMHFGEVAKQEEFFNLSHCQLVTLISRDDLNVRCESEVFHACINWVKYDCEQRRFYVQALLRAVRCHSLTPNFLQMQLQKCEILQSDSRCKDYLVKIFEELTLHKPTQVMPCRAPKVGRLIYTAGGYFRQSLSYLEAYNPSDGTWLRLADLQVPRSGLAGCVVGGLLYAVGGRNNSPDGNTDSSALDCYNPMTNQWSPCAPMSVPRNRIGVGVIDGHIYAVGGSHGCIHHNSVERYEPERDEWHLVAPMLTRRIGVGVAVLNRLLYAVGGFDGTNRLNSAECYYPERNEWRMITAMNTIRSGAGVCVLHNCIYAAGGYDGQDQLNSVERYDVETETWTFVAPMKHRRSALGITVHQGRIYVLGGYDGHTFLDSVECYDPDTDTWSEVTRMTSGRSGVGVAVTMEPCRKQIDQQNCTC
LANA DNA inh – inhibitors of KSHV C-LANA binding to DNA, primary screen, biochemical, fluorescence polarization, FAM-LBS DNA, MBP-C-LANA, single point | Kaposi's sarcoma herpesvirus LANA C-terminal domain (residues 932-1162) DNA binding | inhibition, % at 9 µM | actives 0.078% (n = 340,000);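 active means highest replicate inhibition at or above 60% at 9 µM, even if other replicates fall short; inactive means all replicates below 60% inhibition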;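 further: 0% = neutral control wells and 100% = 4 µM acridine orange control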
CAL PDZ FP-1 – CAL PDZ peptide-binding inhibitors, primary screen, biochemical, fluorescence polarization, Cer-tagged CAL PDZ, HTS; purified CAL PDZ, TMR-peptide fluorescence polarization, 1 h; actives 0.02% (n = 330,000); inhibition, % at 20 µM; Golgi-associated PDZ and coiled-coil motif-containing protein (Homo sapiens), Q9HD26; AID 504414, 2011;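 active means highest replicate inhibition of at least 40%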;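 further: plate controls were DMSO neutral control wells for no effect and unlabeled competitor peptide control wells for full effect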
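Material – purified CerCALP PDZ construct · Detection – FP readout, S and P plane fluorescence · Measure – percent inhibition from loss of millipolarization · Controls – unlabelled peptide for full inhibition, DMSO wells as neutral · Probe or stimulus – TMR-labelled reporter peptide T*-PRC34 bound in PDZ groove · Times – 1 h at RT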
RTF Ca sens inh – cardiac RTF calcium sensitivity inhibitors, primary screen, biochemical, IANBD-TnC fluorescence, EC70 calcium; actives 0.12% (n = 340,000); inhibition, % at 7.15 µM; IANBD-labeled cardiac RTF, Ca2+ fluorescence; Troponin I, cardiac muscle (Homo sapiens) + Troponin T, cardiac muscle (Homo sapiens) + …;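 active means inhibition above the mean inhibition of all tested compounds plus 3 SD, cut at about 17% in these data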;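 further: assay run at fixed EC70 calcium of 1.6 mM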
CAL PDZ FP-2 – untagged CAL PDZ binding inhibitors, primary screen, biochemical, fluorescence polarization, HTS | Golgi-associated PDZ and coiled-coil motif-containing protein (Homo sapiens), Q9HD26 | purified CAL PDZ, TMR-peptide fluorescence polarization, 1 h | inhibition, % at 24.9 µM | actives 0.92% (n = 300,000) | AID 602252, 2012;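 active means mean inhibition of at least 30% with at least half of replicates also reaching 30%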;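 further: 0% = DMSO neutral control and 100% = excess unlabeled competitor peptide PRC23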
* marks the source's active call; other numbers are inactive results.

Results for CC(=O)Oc1ccc2c(c1)O/C(=C\c1ccncc1)C2=O ?
RTF Ca sens act: 60*; Keap1-Nrf2 PPI: 2; LANA DNA inh: 37; CAL PDZ FP-1: -1; RTF Ca sens inh: -80

How did C[C@H](CO)N1C[C@H](C)[C@@H](CN(C)C)Oc2c(NC(=O)CCC(F)(F)F)cccc2C1=O do in these assays?
RTF Ca sens act: 0; Keap1-Nrf2 PPI: -8; LANA DNA inh: 0; CAL PDZ FP-1: 0; RTF Ca sens inh: -8; CAL PDZ FP-2: 0

How did N#CC1(C#N)COC23CCCCC2C1(C#N)C(=N)O3 (centres undefined) do in these assays?
RTF Ca sens act: 22; Keap1-Nrf2 PPI: 21*; LANA DNA inh: 45; CAL PDZ FP-1: 0; RTF Ca sens inh: -35; CAL PDZ FP-2: 2

Results for O=C(O)C1Nc2c(O)cccc2C2C=CCC12 (centres undefined) ?
RTF Ca sens act: -31; Keap1-Nrf2 PPI: 2; LANA DNA inh: 13; CAL PDZ FP-1: 0; RTF Ca sens inh: 34*; CAL PDZ FP-2: -4

How did Cc1cccc(-n2c(C)cc(C=C3C(=O)c4ccccc4C3=O)c2C)c1 do in these assays?
RTF Ca sens act: 62*; Keap1-Nrf2 PPI: 4; LANA DNA inh: 13; CAL PDZ FP-1: 1; RTF Ca sens inh: -7; CAL PDZ FP-2: -3

What do the screens show for `O=C(NCc1ccccc1Br)c1cccc2c1C(=O)c1ccc(N3CCC(Cc4ccccc4)CC3)cc1S2(=O)=O`?
RTF Ca sens act: 6; Keap1-Nrf2 PPI: -1; LANA DNA inh: 35; CAL PDZ FP-1: 0; RTF Ca sens inh: -2; CAL PDZ FP-2: 0

How did CN(C)/C=C/C(=O)c1ccc(F)cc1 do in these assays?
RTF Ca sens act: 3; Keap1-Nrf2 PPI: -2; LANA DNA inh: 0; CAL PDZ FP-1: -2; RTF Ca sens inh: -2; CAL PDZ FP-2: 1

How did O=C(O)c1ccc2c3c(cccc13)C(=O)N(c1ccccc1)C2=O do in these assays?
RTF Ca sens act: 3; Keap1-Nrf2 PPI: -1; LANA DNA inh: 5; CAL PDZ FP-1: 0; RTF Ca sens inh: -1; CAL PDZ FP-2: -1

Results for COc1ccc(S(=O)(=O)N2CCCCC2)cc1NC(=O)Cc1ccc(Br)cc1 ?
RTF Ca sens act: -6; Keap1-Nrf2 PPI: 5; LANA DNA inh: 0; CAL PDZ FP-1: 0; RTF Ca sens inh: 4

What do the screens show for `COc1ccc(S(=O)(=O)N2CCOC23CCN(S(=O)(=O)c2ccc(C)cc2)CC3)cc1`?
RTF Ca sens act: -3; Keap1-Nrf2 PPI: -8; LANA DNA inh: -2; CAL PDZ FP-1: -1; RTF Ca sens inh: -4

What do the screens show for `Cc1ccc(C(=O)NC2CCCN(c3ccc(C(F)(F)F)cn3)C2)cn1` (centres undefined)?
RTF Ca sens act: -2; Keap1-Nrf2 PPI: 2; LANA DNA inh: 1; CAL PDZ FP-1: 0; RTF Ca sens inh: -4; CAL PDZ FP-2: 45*

Results for O=C(O)c1ccccc1NS(=O)(=O)c1cccc(-n2sc3ccccc3c2=O)c1 ?
RTF Ca sens act: -3; Keap1-Nrf2 PPI: 7; LANA DNA inh: 2; CAL PDZ FP-1: 0; RTF Ca sens inh: 7; CAL PDZ FP-2: 34*

What do the screens show for `CCN(CC)c1ccc(/C=C2\C(=N)N3N=C(CC(=O)N4CCOCC4)SC3=NC2=O)cc1`?
RTF Ca sens act: 38*; Keap1-Nrf2 PPI: -40; LANA DNA inh: 9; CAL PDZ FP-1: -2; RTF Ca sens inh: -25; CAL PDZ FP-2: -4

How did CCOC(=O)Cn1c(=O)oc2cc(S(=O)(=O)N(CCN(C)C)Cc3ccccc3)ccc21 do in these assays?
RTF Ca sens act: -4; Keap1-Nrf2 PPI: -4; LANA DNA inh: 1; CAL PDZ FP-1: 0; RTF Ca sens inh: -2; CAL PDZ FP-2: -2

Results for CCc1ncc(CN2CCCC(C(=O)Nc3cccc(-c4ccc(F)cc4)c3)C2)cn1 (centres undefined) ?
RTF Ca sens act: -1; Keap1-Nrf2 PPI: -2; LANA DNA inh: 2; CAL PDZ FP-1: -3; RTF Ca sens inh: -2; CAL PDZ FP-2: -6

What do the screens show for `O=C(c1cccc(S(=O)(=O)NCc2ccccc2)c1)N1CCCC1`?
RTF Ca sens act: 1; Keap1-Nrf2 PPI: -2; LANA DNA inh: 0; CAL PDZ FP-1: -1; RTF Ca sens inh: -12; CAL PDZ FP-2: 85*

What do the screens show for `COc1ccc(CCNC/C=C/c2ccccc2)cc1`?
RTF Ca sens act: -1; Keap1-Nrf2 PPI: 2; LANA DNA inh: -1; CAL PDZ FP-1: -1; RTF Ca sens inh: -4; CAL PDZ FP-2: 51*

How did CC(OC(=O)c1n[nH]c2ccccc12)C(=O)Nc1ccccc1[N+](=O)[O-] (centres undefined) do in these assays?
RTF Ca sens act: -2; Keap1-Nrf2 PPI: -4; LANA DNA inh: -2; CAL PDZ FP-1: 0; RTF Ca sens inh: -3; CAL PDZ FP-2: -1

Results for O=C(Nc1ccc(F)cc1)Nc1ccc(S(=O)(=O)N2CCCC2)cc1 ?
RTF Ca sens act: 6; Keap1-Nrf2 PPI: 2; LANA DNA inh: 0; CAL PDZ FP-1: -1; RTF Ca sens inh: -13; CAL PDZ FP-2: -4

What do the screens show for `COc1cccc(/C=c2\s/c(=C/C(=O)c3ccc(C)cc3)[nH]c2=O)c1OC`?
RTF Ca sens act: -1; Keap1-Nrf2 PPI: -6; LANA DNA inh: 2; CAL PDZ FP-1: -3; RTF Ca sens inh: -9; CAL PDZ FP-2: -1

What do the screens show for `C=CCN(C(=O)c1csnn1)C(C(=O)NCc1ccccc1)c1c(F)cccc1Cl` (centres undefined)?
RTF Ca sens act: -2; Keap1-Nrf2 PPI: 1; LANA DNA inh: 0; CAL PDZ FP-1: 0; RTF Ca sens inh: -13; CAL PDZ FP-2: 41*

What do the screens show for `CC12CCC(=O)N1C(C(=O)N1CCN(c3ccccc3)CC1)CS2` (centres undefined)?
RTF Ca sens act: -2; Keap1-Nrf2 PPI: -1; LANA DNA inh: -1; CAL PDZ FP-1: 0; RTF Ca sens inh: -1

How did C/C(=N/Nc1ccc([N+](=O)[O-])cc1)c1c[nH]c2ccccc12 do in these assays?
RTF Ca sens act: 8; Keap1-Nrf2 PPI: 4; LANA DNA inh: 7; CAL PDZ FP-1: 0; RTF Ca sens inh: -14; CAL PDZ FP-2: -1

What do the screens show for `COc1cccc2cc(-c3ccnc(N)n3)oc12`?
RTF Ca sens act: -3; Keap1-Nrf2 PPI: -2; LANA DNA inh: 1; CAL PDZ FP-1: 10; RTF Ca sens inh: -8; CAL PDZ FP-2: 77*

How did COc1ccc(C(C[N+](=O)[O-])c2c(-c3ccccc3)cc3ccccn23)cc1 (centres undefined) do in these assays?
RTF Ca sens act: -4; Keap1-Nrf2 PPI: -16; LANA DNA inh: -1; CAL PDZ FP-1: -1; RTF Ca sens inh: 5; CAL PDZ FP-2: 85*

Source: PubChem (several laboratories)
